Four compounds from ChEMBL document CHEMBL1156047, “Diastereoisomers of 2-benzyl-2, 3-dihydro-2-(1H-inden-2-yl)-1H-inden-1-ol: potential anti-inflammatory agents” (2009) can be followed below.

The structures appear in SMILES notation.

For assay [1], the system named is Ileum. The assay is described as follows: Muscle relaxant activity in potassium-depolarized guinea pig ileum assessed as inhibition of calcium-induced contraction at 10 nM. In kind it is functional. The conditions noted are these: Cavia porcellus. In outline:
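Isolated guinea-pig ileum, depolarised with potassium, in which calcium (2.5 mM) induced a sustained contraction. The agent was applied at 1 × 10^-8 M, and activity was expressed as percent inhibition of the calcium contracture. Values are given as mean with SEM, n = 6.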

The subject of a further assay is Mus musculus. The assay is described as follows: Antiinflammatory activity against arachidonic acid-induced ear edema in Balb/C mouse at 300 ug/ear administered topically 1 hr before arachidonic acid challenge measured after 60 mins. In kind it is functional. In outline:
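Topical application in 100 µL acetone (compound 300 µg, indomethacin 300 µg positive control, vehicle alone) to mouse ear; oedema induced with arachidonic acid (4 mg). Ear width measured with a micrometer screw gauge before and 60 min after induction. Oedema expressed as percentage of normal by comparing left and right ear widths. n = 4–8 per group.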

Assay [2] has as its system Ileum. The experiment in a line: Muscle relaxant activity in potassium-depolarized guinea pig ileum assessed as inhibition of calcium-induced contraction at 10 uM. Type of assay: functional. The conditions noted are these: Cavia porcellus. In short, it runs like this: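 Isolated guinea-pig ileum depolarised with potassium; sustained contraction induced by calcium (2.5 mM). Test compounds at 1 × 10⁻⁵ M, with nifedipine 1 × 10⁻⁸ M as reference. Result expressed as % inhibition of the calcium contracture. Mean ± SEM, n = 6–12.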

The subject of assay [3] is RBL-2H3. The assay is described as follows: Antiinflammatory activity against calcium ionophore A23187-induced beta-hexosaminidase release in rat RBL2H3 cells at 50 uM after 30 mins. Type of assay: functional. The conditions noted are these: RBL-2H3, 0.5 h. In short, it runs like this:
(§1)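 RBL-2H3 cells plated at 1 × 10⁵ cells/cm² in 24-well plates and allowed to adhere ≥3 h. Medium replaced with fresh medium containing calcium ionophore A23187 plus compound (0.3–50 µM range; DMSO 0.5% solvent control). Incubation 30 min, 37 °C, 5% CO₂. Supernatant β-hexosaminidase measured with p-nitrophenyl N-acetyl-glucosaminide in citrate pH 4.5 for 1 h at 37 °C, stopped with NaOH, read at 405 nm. Values are % of total (Triton X-100 lysate), spontaneous release subtracted. Triplicate.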

For assay [4], the system named is RBL-2H3. The experiment in a line: Antiinflammatory activity against calcium ionophore A23187-induced beta-hexosaminidase release from rat RBL2H3 cells after 30 mins. In kind it is functional, cell-based. In outline:
as §1

In assay [5] the test system is RBL-2H3. The experiment in a line: Antiinflammatory activity against calcium ionophore A23187-induced beta-hexosaminidase release from rat RBL2H3 cells at 10 uM after 30 mins. Type of assay: functional. The conditions noted are these: RBL-2H3, 0.5 h. In short, it runs like this: as §1

As usually defined, the inhibition is the change of the read-out against control, counted positive when it falls. For `COC(=O)C1=C(C)NC(C)=C(C(=O)OC)C1c1ccccc1[N+](=O)[O-]` [NIFEDIPINE], in the assay with Ileum [1], the inhibition at 0.01 µM was determined as 48.1%.
Regarding `COc1ccc2c(c1)c(CC(=O)O)c(C)n2C(=O)c1ccc(Cl)cc1` [INDOMETHACIN], in the assay with Mus musculus, the “inhibition (INH)” value was determined as 50%.
For the compound `O[C@H]1c2ccccc2C[C@]1(Cc1ccccc1)C1=Cc2ccccc2C1`, the “inhibition (INH)” value in the assay on Mus musculus is given as 45%. In addition, the inhibition at 10 µM stood at 18.9% in the assay on Ileum [2] and 45% in the assay with RBL-2H3 [5]. Also, the inhibition at 50 µM with RBL-2H3 [3] was found to be 96%. For the same compound, the inhibition result in the assay on RBL-2H3 [4] is “Dose-dependent effect”.
`O[C@H]1c2ccccc2C[C@@]1(Cc1ccccc1)C1=Cc2ccccc2C1`: in the assay with Mus musculus, the “inhibition (INH)” value came to 59%. The results for the inhibition at 10 µM with Ileum [2] and with RBL-2H3 [5] were 36.4% and 40%, respectively. Also, the inhibition at 50 µM with RBL-2H3 [3] was found to be 75%. In addition, the inhibition entry in the assay with RBL-2H3 [4] was “Dose-dependent effect”.
